Many of the other results were omitted from the sample, so hits are more common in it than they were.
Fibroblast inh – blocks proliferation of human lung fibroblasts; AID 719; LL 47 human lung fibroblast viability, ATP luminescence; active compounds read low; 85,000 tested, 1.1% active; viability, % at 10 µM;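 active = viability at or below 50% in the single dose screen; inactive = viability above 50%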;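 note: compound exposure lasted 72 h before the ATP readout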
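material = human LL 47 lung fibroblast cells | dosing = compounds added from tenfold dosing solution, 0.1% DMSO final | timing = overnight cell rest, 72 h compound treatment at 37 °C | measured by = CellTiter-Glo luminescence measuring cellular ATP | evaluation = % viability versus median cells-only luminescence | control set = cell-only wells, no compound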
H69AR inhibit – blocks growth of human H69AR lung tumor cells. H69AR lung tumor viability, ATP luminescence, 72 h; active compounds read low. viability, % at 10 µM. 85,000 tested, 6% active. AID 598;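 active = viability at or below 40%; inactive = viability above 40%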;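 note: multidrug resistant small cell line overexpressing MRP-1 efflux transporter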
HCT116 bCat-KO – beta-catenin-lacking colon tumor cell growth suppression. HCT116 beta-catenin knockout viability, CellTiter-Glo, 60 h; active compounds read low. viability, % at 10 µM. 140,000 tested, 1.5% active. AID 818;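 active = viability at or under a set limit, the compound median less 4 SD, cut at about 6% in these data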
HUVEC prolif 384 – human endothelial cell proliferation inhibition; HUVEC proliferation, CellTiter-Glo luminescence, 72 h; active compounds read low; viability, % at 10 µM (by protocol); 86,000 tested, 1.1% active; AID 648;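 active = viability at or below 30%; inactive = viability above 30%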
HCT116 PTEN-null – suppresses growth of cells with PTEN deletion; HCT116 PTEN-null viability, CellTiter-Glo, 60 h; active compounds read low; viability, % at 10 µM; 140,000 tested, 1.2% active;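 active = viability at or below a set limit, 4 SD under the median of all tested compounds, cut at about 3.7% in these data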;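 note: PTEN knockout HCT116 line with beta catenin targeted HCT116 as companion control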
Numbers stand for hits; – = inactive; · = not tested or not shown.

SMILES	Fibroblast inh	H69AR inhibit	HCT116 bCat-KO	HUVEC prolif 384	HCT116 PTEN-null
Cc1c(C(=O)NCc2ccc3c(c2)OCO3)cccc1[N+](=O)[O-]	·	·	–	·	–
CCOc1cc(C)c(Cl)cc1S(=O)(=O)NCc1ccc2c(c1)OCO2	–	22	–	–	–
c1ccc(-c2nnc(Cn3c4ccccc4c4nc5ccccc5nc43)o2)cc1	–	11	·	–	·
CC(=O)c1c(C)[nH]c(C(=O)Nc2nc(-c3ccc(Cl)cc3)cs2)c1C	·	·	–	·	–
Cc1ccc2nc(NC(=O)/C=C/c3ccc4c(c3)OCO4)sc2c1	·	·	–	·	1.2
CCc1ccc(CCC(=O)Nc2sc3c(c2C#N)CCCC3)o1	–	33	–	–	–
O=C(N/N=C\c1c(O)ccc2ccccc12)c1ccc(S(=O)(=O)N2CCCCC2)cc1	·	·	–	·	–
Cc1nc(-c2ccc3c(c2)OCO3)cs1	–	–	–	–	–
Cc1ccc(/C=C2\SC(=S)N(CC(=O)Nc3ncc(Cc4ccccc4Cl)s3)C2=O)cc1	·	·	–	·	–
CC(C)C(C)(C#N)NC(=O)CSc1nc2scc(-c3ccc(F)cc3)c2c(=O)n1Cc1ccccc1 (configuration not stated)	·	·	–	·	–
Cc1cccc(NC(=S)NC(=O)/C=C/c2ccco2)n1	–	32.8	–	–	–
CCC(c1nnnn1CCc1ccccc1)N(Cc1ccco1)Cc1cc2c(C)ccc(C)c2[nH]c1=O (configuration not stated)	–	24	–	–	–
Cc1cc(C(=O)NNC(=S)NC(=O)/C=C/c2ccccc2Cl)n[nH]1	–	36	–	–	–
CCNc1nc(N)nc(-c2cc(Cl)ccc2O)n1	·	·	5.2	·	–
COc1ccc(-c2nc(CCNC(=O)c3cccs3)cs2)cc1	–	–	–	–	–
CC(C)Oc1ccc(C(CC(=O)O)NC(=O)c2cccs2)cc1 (configuration not stated)	–	–	–	–	–
CCOc1cc(CNCCO)cc(Br)c1OCc1ccc(Cl)cc1	·	·	1.7	·	1.2
CCCNC(=S)N1CCC(c2nc3cc(C)c(C)cc3[nH]2)CC1	·	·	–	·	–
O=C(CSc1nnc(-c2ccc(F)cc2)o1)c1ccc2c(c1)OCCO2	–	–	–	–	–
CCCC1=Nc2cc(C(=O)NCCCOC(C)C)ccc2Sc2ccccc21	–	16	–	–	–
Cc1cccc(Nc2nnc(-c3ccc(N4CCOCC4)c([N+](=O)[O-])c3)c3ccccc23)c1	·	·	–	·	–
COc1ccccc1C(=O)Nc1nc(-c2ccc(S(=O)(=O)N3CCOCC3)cc2)cs1	23	–	5.7	–	–
COc1ccc(-n2c(SCC(=O)Nc3sc4c(c3C#N)CCCC4)nnc2-c2ccccc2OC)cc1	–	–	–	–	–
O=C(NCc1cccnc1)/C(=C/c1ccc(-c2cccc(C(F)(F)F)c2)o1)NC(=O)c1ccccc1	·	·	–	·	–
COc1ccc(/C=C(/C(=O)c2ccc(Cl)cc2Cl)n2cncn2)cc1	·	·	–	·	–
SMILES	Fibroblast inh	H69AR inhibit	HCT116 bCat-KO	HUVEC prolif 384	HCT116 PTEN-null
O=C(NCc1cccnc1)/C(=C\c1ccc(-c2ccc(Br)cc2)o1)S(=O)(=O)c1ccccc1	·	·	1.6	·	0.9
O=C(/C=C/c1ccc2c(c1)OCO2)Nc1nc(-c2ccc(F)cc2F)cs1	·	·	5.8	·	–
CC1Cc2ccccc2N1C(=O)C1CCCN(S(=O)(=O)c2cccc3cccnc23)C1 (configuration not stated)	–	36.7	–	–	–
O=C(O)c1cc2c([nH]c1=O)CCCC2	–	–	–	–	–
CCCC(=O)NC(c1ccccc1Cl)c1c(O)ccc2ccccc12 (configuration not stated)	·	·	–	·	–
CCCCNc1nc(N)nc(-c2cc(Cl)ccc2O)n1	·	·	–	·	–
Cc1nc2sc3c(c2c2nc(-c4ccco4)nn12)CCCC3	–	9.1	–	–	–
Nc1c(-c2ccccc2)cnn1-c1cccc([N+](=O)[O-])c1	·	·	–	·	–
COc1cccc(/C=C/C(=O)c2ccc(NS(=O)(=O)c3ccc(C)cc3)cc2)c1	·	·	–	·	–
CCOc1ccc2nc(NC(=O)c3ccoc3C)sc2c1	35.4	20.4	–	–	–
CCNC(=S)N(Cc1ccccc1)Cc1nc2ccccc2c(=O)[nH]1	·	·	–	·	–
O=C(Nc1nc(-c2ccccc2)cs1)c1ccccc1NS(=O)(=O)c1ccc(F)cc1	·	·	4.4	·	–
CCOC(=O)Cc1csc(NC(=O)c2sc3nc4c(C)cc(C)cc4cc3c2N)n1	·	·	–	·	–
Cn1cnnc1SCc1ccc(C(=O)N=Nc2c(O)n(Cc3ccc(Cl)cc3)c3ccccc23)cc1	·	·	3.8	·	–
O=c1[nH]c2cc3c(cc2cc1C(c1nnnn1C1CCCC1)N1CCSCC1)OCCO3 (configuration not stated)	–	6.4	–	–	–
CCc1ccc(-c2cc(C(=O)N3N=C(C(F)F)CC3(O)C(F)F)c3ccccc3n2)cc1 (configuration not stated)	·	·	–	·	3.5
CN(C(=O)COC(=O)CNC(=O)c1sc2ccccc2c1Cl)c1ccccc1	·	·	–	·	–
c1cncc(CNc2ccc3c(c2)OCO3)c1	–	–	–	–	–
CCC1=Nc2cc(C(=O)NCCCOC)ccc2Sc2ccccc21	–	32	–	–	–
COc1ccccc1C1C=C(c2ccccc2)Nc2nnnn21 (configuration not stated)	–	11	–	–	–
CC(C)CC(=O)/C(=C\c1ccc(Cl)cc1Cl)n1cncn1	·	·	1.6	·	1.3
Cc1cc(C2(c3ccc(O)c(C)c3)C(=O)Nc3ccccc32)ccc1O	·	·	1.1	·	1.5
O=C(COc1ccccc1Cl)NCCC1=CCCCC1	·	·	–	·	–
O=C(COC(=O)CCC(NC(=O)OCc1ccccc1)C(=O)OCC(=O)Nc1ccccc1)Nc1ccccc1 (configuration not stated)	·	·	–	·	–
CN1CC=C2C(C#N)=C(N)C(C#N)(C#N)C(CCc3ccccc3)C2C1 (configuration not stated)	–	–	–	–	–
SMILES	Fibroblast inh	H69AR inhibit	HCT116 bCat-KO	HUVEC prolif 384	HCT116 PTEN-null
COc1ccc(-c2cc(C(F)(F)F)n3nc(C(=O)NCc4ccco4)c(Cl)c3n2)cc1	–	37	4.4	–	–
CC1CCC(NC(=O)c2cc3c(=O)n(C)c4ccccc4c3n2C)CC1 (configuration not stated)	–	29.0	–	–	–
CCC(C)c1ccc2oc(-c3ccc(NC(=O)Cn4cnc5c(=O)n(C)c(=O)n(C)c54)cc3)nc2c1 (configuration not stated)	34	25	1.6	–	1.5
CC(=O)C1=NN(c2ccccc2)C2(S1)S/C(=C\c1ccccc1)C(=O)N2c1ccccc1 (configuration not stated)	·	·	–	·	–
Clc1ccsc1-c1csc(-c2cccnc2)n1	–	17	–	–	–
N/C(Cc1ccc(Cl)cc1)=N\OC(=O)c1ccc2ccccc2c1	–	3.2	–	5.6	–
CC(C)c1nnc(NC(=O)CCS(=O)(=O)c2nc(-c3cccs3)cc(C(F)(F)F)n2)s1	–	1.1	–	16	–
CO/N=C/c1ccc(N2CCN(C(=O)c3ccc(Cl)cc3Cl)CC2)c([N+](=O)[O-])c1	·	·	–	·	–
COc1ccc(NC(=O)Cn2nnc(-c3ccccc3NS(=O)(=O)c3ccc(OC)cc3)n2)cc1	·	·	–	·	–
